PDI turbidity: inhibitors of human protein disulfide isomerase. P07237. PDI insulin aggregation turbidity, A650, 90 min. inhibition, % at 10 µM. 350,000 tested, 0.052% active. AID 588391;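 active means mean inhibition across replicates of 30% or more, whatever share of single replicates reach that level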
S100A4 MyoIIA: inhibitors of human S100A4 binding to myosin IIA peptide | 360,000 tested, 0.14% active | inhibition, % at 10.7 µM | S100A4/TAMRA-MyoIIA peptide fluorescence polarization;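 active means mean inhibition of at least 70% across replicates, with every replicate also reaching that level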
Target sequence (P26447 whole entry, looked up): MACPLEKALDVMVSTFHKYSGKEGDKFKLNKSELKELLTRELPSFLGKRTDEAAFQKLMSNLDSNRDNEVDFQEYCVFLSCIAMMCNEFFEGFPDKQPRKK
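Material: S100A4 monomer protein | Medium: HEPES pH 7.2 with CaCl2, KCl, NaCl, DTT, Triton | Reagent: Labelled myosin peptide probe, 5 nM | Doses: One dose per compound | Times: 5 min incubation before reading | Benchmarks: Neutral control DMSO, positive control TFP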
SIRT5 block: blocks human SIRT5 desuccinylation of peptide | inhibition, % at 15 µM | 330,000 tested, 1.1% active | AID 652115 | Purified SirT5, succinyl-peptide AMC, trypsin-coupled fluorescence | Q9NXA8; in the data active means inhibition above about 15%
Target sequence (Q9NXA8 whole entry, looked up): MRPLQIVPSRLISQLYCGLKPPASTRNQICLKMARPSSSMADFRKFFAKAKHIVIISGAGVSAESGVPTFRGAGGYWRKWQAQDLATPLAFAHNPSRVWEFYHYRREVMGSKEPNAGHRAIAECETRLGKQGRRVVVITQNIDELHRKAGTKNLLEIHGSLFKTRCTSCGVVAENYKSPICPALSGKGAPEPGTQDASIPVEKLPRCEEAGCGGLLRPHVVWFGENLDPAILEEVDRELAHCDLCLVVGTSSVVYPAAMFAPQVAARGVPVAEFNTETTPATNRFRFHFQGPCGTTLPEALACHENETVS
GSIS activator: GLuc luminescence reporter in INS-1E cells, primary screen for activators of glucose-dependent secretion of insulin. INS-1E GLuc reporter insulin secretion, 2-3 h. activation, % at 16.6 µM. 370,000 tested, 0.61% active;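 active means lowest replicate activation of at least 40%, so every replicate reaches that level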
ERp5 block: inhibitors of human ERp5; Q15084; ERp5 insulin aggregation, absorbance 650 nm, 90 min; inhibition, % at 9.99 µM; 350,000 tested, 0.05% active; AID 651711;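 active means mean replicate inhibition above about 25%, with every replicate also reaching it, limit read from the data, passing the limit was not always enough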
Numbers stand for hits; - = inactive; . = no result shown; ! = not active in a repeat. An excerpt weighted towards active compounds, which were near 1.5% of everything screened.

SMILES	PDI turbidity	S100A4 MyoIIA	SIRT5 block	GSIS activator	ERp5 block
O=C(c1cccnc1)C1CCCN(Cc2nc(Cc3ccccc3F)no2)C1 (stereo not drawn)	-	-	-	-	-
COC(=O)COc1cc(Cl)c(C=O)cc1OC	-	-	-	-	-
OC[C@@H]1[C@@H](c2ccc(C#Cc3cccnc3)cc2)[C@@H]2CN(Cc3ccccc3F)CCCCN12	.	-	-	-	-
O=C(CN1C(=O)/C(=C/c2ccco2)SC1=S)Nc1ccc(O)c(C(=O)O)c1	-	-	53	-	-
Cc1cccc(NC(=S)Nc2ccccn2)c1C	-	.	.	41	.
C[C@@H]1CN([C@H](C)CO)S(=O)(=O)c2ccc(C#Cc3ccccc3F)cc2O[C@H]1CN(C)C(=O)c1ccc2c(c1)OCO2	-	-	36!	-	-
C[C@@H]1CN([C@H](C)CO)C(=O)CCCn2nncc2CO[C@H]1CN(C)C(=O)Nc1ccnc(N2CCOCC2)c1	-	-	-	45!	-
O=C(C[C@H]1C[C@H]2c3cc(NC(=O)c4cccnc4)ccc3O[C@H]2[C@H](CO)O1)NCCN1CCCCC1	.	-	-	-	-
COc1ccc(NC(=O)CN(C)CC(=O)Nc2ccc3c(c2)CCC3)cc1	-	-	112	-	-
CC(=O)N(C)C[C@H]1Oc2ccc(N(C)C)cc2C(=O)N(C)C[C@H]1C	.	.	.	-	.
COc1ccc([C@H]2N[C@]3(CCCN(Cc4cccn4C)C3=O)[C@H]3C(=O)N(C)C(=O)[C@@H]23)cc1	-	-	34.2	-	-
C[C@H](CO)N1C[C@H](C)[C@@H](CN(C)S(=O)(=O)c2ccc(Oc3ccccc3)cc2)OCc2cnnn2CCCC1=O	-	-	-	-	89!
C=CC(=O)N(CCC)C(c1ccccc1)c1ccccc1OC (stereo not drawn)	-	-	21	-	-
C[C@@H]1CN([C@H](C)CO)S(=O)(=O)c2ccc(C#Cc3ccc(F)cc3)cc2O[C@@H]1CN(C)C(=O)NC1CCCCC1	.	-	19	-	-
C[C@@H]1CCCCO[C@H](CN(C)C(=O)c2ccccc2)[C@@H](C)CN([C@H](C)CO)C(=O)c2cc(N(C)C)ccc2O1	.	-	-	-	-
C[C@H](CO)N1C[C@H](C)[C@H](CN(C)C(=O)Nc2ccc(C(F)(F)F)cc2)OCCCC[C@H](C)Oc2ccc(NC(=O)Nc3ccc4c(c3)OCO4)cc2C1=O	.	-	15	-	-
Cc1ccc(S(=O)(=O)N[C@H]2CC[C@@H](CCn3cc(C(C)C)nn3)O[C@H]2CO)cc1	.	-	25	-	-
C[C@H](CO)N1C[C@H](C)[C@@H](CN(C)C(=O)NC2CCCC2)Oc2cc(C#Cc3ccc(F)cc3)ccc2S1(=O)=O	.	-	-	-	-
COc1ccccc1-c1ccc2c(c1)O[C@@H](CN(C)S(=O)(=O)c1ccc(F)cc1)[C@@H](C)CN([C@@H](C)CO)S2(=O)=O	.	-	23	-	-
C[C@H](CO)N1C[C@H](C)[C@H](CN(C)C(=O)c2ccc3c(c2)OCO3)Oc2cc(/C=C/c3ccccc3)ccc2S1(=O)=O	.	-	29	-	-
O=C(CSc1ccc(-c2ccccc2)nn1)c1cccs1	-	-	16	-	-
COc1ccc2c3c(n(C)c2c1)[C@@H](CO)N(Cc1ccc2c(c1)OCO2)CC31CN(C(=O)C2CC2)C1	.	-	-	-	-
Cc1cc(Br)ccc1NC(=O)CNC(=O)c1cnn(C)c1	-	-	-	-	-
COc1ccc(S(=O)(=O)N(C)C[C@H]2OCCCC[C@H](C)Oc3ccc(NS(=O)(=O)c4ccc(Cl)cc4)cc3C(=O)N([C@H](C)CO)C[C@@H]2C)cc1	.	-	-	-	-
CO[C@H]1CN(C)C(=O)c2ccc(NC(=O)CC(F)(F)F)cc2OC[C@H](C)NC[C@H]1C	.	-	.	-	-
CCCCc1[nH]c(=O)c(C#N)c2c1CCCC2	-	.	.	99	.
CO[C@H]1CN(C)C(=O)c2cc(NC(=O)Nc3cc(F)ccc3F)ccc2OC[C@H](C)N(C(=O)c2cnccn2)C[C@@H]1C	.	-	.	-	-
O=C(Nc1cccnc1)c1cnn2c(C(F)F)cc(C3CC3)nc12	-	.	.	60	.

Screening data: PubChem BioAssay, Broad Institute
